We go through 17 compounds from ChEMBL document CHEMBL1132384, “Design, synthesis, and evaluation of chromen-2-ones as potent and selective human dopamine D4 antagonists” (J Med Chem, 1999).

Calls of active or inactive are those of the source. The calls are words filed in the database; no cut-off is given here.

In experiment [1] the target is T1, 5-hydroxytryptamine receptor 1A (Mus musculus, UniProt Q64264).
T1 sequence (Q64264 whole entry): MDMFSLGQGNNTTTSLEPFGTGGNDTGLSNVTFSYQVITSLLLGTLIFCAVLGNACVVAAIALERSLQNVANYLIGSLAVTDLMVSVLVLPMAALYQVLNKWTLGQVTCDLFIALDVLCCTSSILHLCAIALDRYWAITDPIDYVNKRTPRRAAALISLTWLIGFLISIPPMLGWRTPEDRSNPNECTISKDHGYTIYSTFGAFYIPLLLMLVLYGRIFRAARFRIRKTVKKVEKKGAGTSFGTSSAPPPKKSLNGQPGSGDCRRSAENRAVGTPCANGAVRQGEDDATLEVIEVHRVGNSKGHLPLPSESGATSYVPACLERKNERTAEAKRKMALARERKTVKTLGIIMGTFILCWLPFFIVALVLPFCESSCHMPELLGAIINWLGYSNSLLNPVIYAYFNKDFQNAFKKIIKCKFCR
The experiment in a line: Compound was tested for binding affinity using [3H]8-OH-DPAT against 5-hydroxytryptamine 1A receptor.

Experiment [2] concerns the target 5-hydroxytryptamine receptor 2A (Bos taurus, UniProt Q75Z89). In words: Compound was tested for binding affinity using [3H]ketanserin against 5-hydroxytryptamine 2 receptor.
The next experiment concerns the target D(3) dopamine receptor (Homo sapiens, UniProt P35462). The experiment in a line: Compound was tested for binding affinity using [3H]spiperone against cloned human Dopamine receptor D3 expressed in CHO-K1 cells. It is filed as cell-based. The essentials: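 Cloned human receptors expressed in CHO-K1 cells, displacement of [3H]spiperone; Ki from six concentrations run in triplicate, nonlinear regression.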

Experiment [3] deals with T2, D(4) dopamine receptor (Homo sapiens) (UniProt P21917).
T2 sequence (whole entry): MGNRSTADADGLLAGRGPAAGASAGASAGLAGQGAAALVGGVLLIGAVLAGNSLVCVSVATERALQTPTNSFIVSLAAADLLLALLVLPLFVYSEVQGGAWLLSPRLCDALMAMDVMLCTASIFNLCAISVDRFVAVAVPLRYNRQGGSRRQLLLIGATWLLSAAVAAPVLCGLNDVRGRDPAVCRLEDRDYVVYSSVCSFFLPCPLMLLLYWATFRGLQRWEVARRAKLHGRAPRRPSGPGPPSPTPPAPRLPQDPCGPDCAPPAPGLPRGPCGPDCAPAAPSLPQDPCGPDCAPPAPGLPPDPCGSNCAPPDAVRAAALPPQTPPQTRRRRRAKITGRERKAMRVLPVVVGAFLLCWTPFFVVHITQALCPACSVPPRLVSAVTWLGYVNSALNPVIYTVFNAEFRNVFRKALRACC
The experiment in a line: Compound was tested for the inhibition of [3H]thymidine uptake in CHO p-5 cells transfected with human Dopamine receptor D4.2. The experiment is classed as functional, cell-based. The essentials: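 Antagonism of quinpirole (full agonist) stimulated mitogenesis in CHO cells expressing human D4.2. After 18 h, [3H]thymidine 0.25 μCi/well for 2 h, trypsin 1 h, then filtered and counted. Intrinsic activity taken relative to quinpirole; IC50 derived.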

The next experiment deals with Mus musculus. The experiment in a line: Behavioral effect expressed as reversal of prepulse inhibition of acoustic startle in mice, ip; active at 30 mg/kg. The experiment is classed as functional, organism-based. The arrangement: dose 30 mg/kg. The essentials: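 Vehicle or test compound given ip 15 min before sc saline or apomorphine (0.25 mg/kg); 30-min session of 90 trials after 5-min 70 dB white-noise acclimation, prepulses 2–16 dB over background (20 ms), startle pulses 40 ms. %PPI from 16-dB prepulse; t-test; minimal effective dose reported.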

Experiment [4] has as its system Rattus norvegicus. The experiment in a line: Behavioral effect expressed as catalepsy test in rats, po; NA=Not active. The experiment is classed as functional, organism-based. The essentials:
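Rats dosed orally; front paws placed on an elevated bar, time (s) paws stayed on bar recorded over three consecutive 1-min trials, retested 2 h postdose. Value is mean response time for third trial.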

For experiment [5], the system named is Rattus norvegicus. The experiment in a line: Behavioral effect expressed as inhibition of spontaneous motor activity in rats, ip; NA=Not active. The experiment is classed as functional, organism-based.
Experiment [6] deals with Rattus norvegicus. In words: Behavioral effect expressed as inhibition of amphetamine-stimulated locomotor activity in rats, ip. The experiment is classed as functional.
The test system of experiment [7] is Rattus norvegicus. The experiment in a line: Compound was tested for the levels of hippocampal dopamine synthesis in rat after a dosage of 10 mg/kg intraperitoneally and expressed as % of control animals. Conditions: route intraperitoneal. It is filed as functional, Hippocampus.
Experiment [8] has as its system Rattus norvegicus. The experiment in a line: Compound was tested for the levels of striatal dopamine synthesis in rat after a dosage of 10 mg/kg intraperitoneally and expressed as % of control animals. The experiment is classed as functional. Conditions: route intraperitoneal.
The next experiment deals with T3, D(4) dopamine receptor (Homo sapiens, UniProt P21917).
T3 sequence (P21917 whole entry): T2 sequence (whole entry)
In words: Binding affinity using [3H]spiperone displacement from cloned human Dopamine receptor D4.2 expressed in CHO-K1 cells. The experiment is classed as cell-based.

In experiment [9] the target is Dopamine D2 receptor (Homo sapiens). The experiment in a line: Binding affinity using [3H]spiperone against cloned human Dopamine receptor D2L expressed in CHO-K1 cells.
The target in experiment [10] is T2, D(4) dopamine receptor (Homo sapiens). The experiment in a line: Ratio of receptor binding towards D2 to D4 receptor. The essentials: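 Ki from [3H]spiperone displacement at cloned human D2L and D4.2 receptors expressed in CHO-K1 cells. Six concentrations run in triplicate, fitted by nonlinear regression. Ratio taken as D2L Ki over D4.2 Ki.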
Experiment [11] has the same target. The experiment in a line: Compound was tested for the inhibition of [3H]-thymidine uptake in CHO p-5 cells transfected with Dopamine receptor D4.2. The experiment is classed as functional, cell-based.
In experiment [12] the test system is Rattus norvegicus. The experiment in a line: Compound was tested for the levels of hippocampal dopamine synthesis in rat after a dosage of 10 mg/kg intraperitoneally and expressed as % of control. It is filed as functional, Hippocampus. Conditions: route intraperitoneal. The essentials:
(§1)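 Rats given drug 10 mg/kg ip 60 min before and NSD 1015 (decarboxylase inhibitor) 30 min before decapitation; striatal and hippocampal DOPA by HPLC with electrochemical detection, as percentage increase over control; mean of 4 animals.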

The subject of experiment [13] is Rattus norvegicus. The experiment in a line: Compound was tested for the levels of striatal dopamine synthesis in rat after a dosage of 10 mg/kg intraperitoneally and expressed as % of control. It is filed as functional. As to conditions: route intraperitoneal. The essentials:
as §1

Chain of 5-hydroxytryptamine receptor 2A (Q75Z89 whole entry): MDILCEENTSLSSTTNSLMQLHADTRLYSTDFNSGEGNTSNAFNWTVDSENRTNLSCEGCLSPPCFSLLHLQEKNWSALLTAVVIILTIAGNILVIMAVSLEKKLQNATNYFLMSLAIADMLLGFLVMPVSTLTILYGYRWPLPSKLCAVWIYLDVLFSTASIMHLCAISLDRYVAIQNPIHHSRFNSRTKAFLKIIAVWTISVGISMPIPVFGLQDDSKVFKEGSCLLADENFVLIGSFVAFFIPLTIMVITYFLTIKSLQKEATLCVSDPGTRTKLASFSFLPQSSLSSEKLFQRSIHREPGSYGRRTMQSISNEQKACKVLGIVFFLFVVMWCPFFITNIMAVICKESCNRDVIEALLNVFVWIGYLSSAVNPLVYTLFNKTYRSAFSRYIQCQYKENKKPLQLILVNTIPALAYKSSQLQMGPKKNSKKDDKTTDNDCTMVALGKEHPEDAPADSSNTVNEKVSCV
Chain of D(3) dopamine receptor (P35462 whole entry): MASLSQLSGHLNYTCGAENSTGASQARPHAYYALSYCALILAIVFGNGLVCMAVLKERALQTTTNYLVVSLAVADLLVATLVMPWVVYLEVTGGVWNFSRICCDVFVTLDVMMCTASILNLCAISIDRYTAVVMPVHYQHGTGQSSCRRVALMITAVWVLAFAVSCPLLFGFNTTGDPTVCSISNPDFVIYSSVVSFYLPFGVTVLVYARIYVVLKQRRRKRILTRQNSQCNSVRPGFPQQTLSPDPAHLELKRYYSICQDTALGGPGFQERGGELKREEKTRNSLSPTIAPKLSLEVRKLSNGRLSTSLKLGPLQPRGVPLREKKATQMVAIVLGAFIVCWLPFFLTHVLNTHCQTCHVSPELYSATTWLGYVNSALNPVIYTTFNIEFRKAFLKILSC

On to `O=c1ccc2ccc(CNCCNc3ccccc3)cc2o1`, for which the inhibitory constant (Ki) is 3710 nM in experiment [1], above 4350 nM in experiment [2] and 424 nM on D(3) dopamine receptor. Besides, the Intrinsic activity in experiment [3] came to 0%. Further, the Behavioral effect result in the experiment with Mus musculus is “Active”. The Control entry in the experiment on Rattus norvegicus [4] and in the experiment with Rattus norvegicus [5] was “inactive” each time. Also, in the experiment with Rattus norvegicus [6], it took a dose of 3 mg/kg to reach the 50% effect level (ED50). Also, the Control in the experiment on Rattus norvegicus [7] is on record as 32%; with Rattus norvegicus [8], 20%.
Take `O=c1ccc2ccc(CN3CC=C(c4ccccc4)CC3)cc2o1`: the Ki on D(4) dopamine receptor is 4.4 nM; in [9], 121 nM.
Regarding `Cc1ccc(N2CCN(Cc3ccc4ccc(=O)oc4c3)CC2)cc1Cl`, the results for the inhibition constant (Ki) (at D(4) dopamine receptor; in [9]) were 6.9 nM and 5882 nM, respectively. Also, in experiment [10], the Ratio worked out at 852. In experiment [3], this compound had an Intrinsic activity of 0%. Moreover, the Control in the experiment on Rattus norvegicus [7] is given as 27%; in the experiment on Rattus norvegicus [8] it was 19%.
Consider `O=c1ccc2ccc(CN3CCC(c4ccccc4)CC3)cc2o1`, for which, on D(4) dopamine receptor, the Ki is 19 nM.
On to `Cc1ccccc1N1CCN(Cc2ccc3ccc(=O)oc3c2)CC1`, for which the inhibition constant (Ki) was found to be 16 nM at D(4) dopamine receptor and 1940 nM in experiment [9].
Compound `Cc1cccc(N2CCN(Cc3ccc4oc(=O)ccc4c3)CC2)c1` gave an inhibition constant Ki at D(4) dopamine receptor of 74 nM. That is a double-digit nanomolar value.
For `O=c1ccc2ccc(CN3CCN(c4ccccc4)CC3)cc2o1`, the inhibitory constant (Ki) at D(4) dopamine receptor worked out at 27 nM; in experiment [9], 5300 nM.
For the compound `CCN(CCNCc1ccc2ccc(=O)oc2c1)c1ccccc1`, the inhibitory constant (Ki) at D(4) dopamine receptor came out at 2660 nM.
On to `Cc1ccc(N2CCN(Cc3ccc4oc(=O)ccc4c3)CC2)cc1`, for which the Ki on D(4) dopamine receptor is 11 nM; in [9], 5836 nM. In experiment [11], the Intrinsic activity was found to be 0%. Further, the Control is recorded as -16% in the experiment with Rattus norvegicus [12] and 22% with Rattus norvegicus [13].
Compound `O=c1ccc2ccc(CN3CCN(c4ccc(Cl)cc4)CC3)cc2o1` returned a Ki on D(4) dopamine receptor of 93 nM.
`Cc1ccc(N2CCN(Cc3ccc4ccc(=O)oc4c3)CC2)cc1C`: the Ki came out at 14 nM on D(4) dopamine receptor and 433 nM in experiment [9].
For `Cc1cccc(N2CCN(Cc3ccc4ccc(=O)oc4c3)CC2)c1` the same measures were 32 nM and 4400 nM.
`COc1ccc(N2CCN(Cc3ccc4ccc(=O)oc4c3)CC2)cc1` yielded a Ki on D(4) dopamine receptor of 75 nM. This lies in the double-digit nanomolar range.
Same read-out and setting: the same measure for `CC(C)(C)c1ccc(N2CCN(Cc3ccc4ccc(=O)oc4c3)CC2)cc1`: 227 nM.
In turn, `Cc1ccc(NCCNCc2ccc3ccc(=O)oc3c2)cc1` showed an Intrinsic activity in [3] of 0%.
Regarding `O=c1ccc2ccc(CN3CCN(c4ccc(F)cc4)CC3)cc2o1`, the inhibitory constant (Ki) at D(4) dopamine receptor came out at 59 nM.
On the same count and under the same terms, the same measure for `CCN(CCNc1ccccc1)Cc1ccc2ccc(=O)oc2c1`: 410 nM.
